The values below come from ChEMBL document CHEMBL1150793, “In vitro susceptibilities of 217 clinical isolates of zygomycetes to conventional and new antifungal agents” (2007).

In assay [1] the test system is Absidia. The experiment in a line: Antimicrobial activity against Absidia sp. assessed as percent of susceptible isolates after 24 hrs. Format: functional.
The subject of assay [2] is Rhizopus arrhizus. Kind of assay: Antimicrobial activity against Rhizopus arrhizus assessed as percent of susceptible isolates after 24 hrs. Format: functional.
Assay [3] relates to Absidia. Kind of assay: Antimicrobial activity against Absidia sp. after 24 hrs. Format: functional, organism-based. The gist of the method:
(§1)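 Clinical zygomycete isolates tested by broth microdilution in microtiter format, in essential agreement with CLSI M38-A for filamentous fungi. The polyene and echinocandin were tested in antibiotic medium 3, and the other agents in RPMI 1640. Plates were incubated for 24 h at 35°C, and end points were read visually. The echinocandin end point was taken as the minimal effective concentration.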

Assay [4] concerns Rhizopus. The experiment in a line: Antimicrobial activity against Rhizopus sp. assessed as percent of susceptible isolates after 24 hrs. Format: functional.
In assay [5] the test system is Apophysomyces elegans. Kind of assay: Antimicrobial activity against Apophysomyces elegans assessed as percent of susceptible isolates after 24 hrs. Format: functional.
Assay [6] concerns Rhizomucor. The experiment in a line: Antimicrobial activity against Rhizomucor sp. assessed as percent of susceptible isolates after 24 hrs. Format: functional.
Assay [7] concerns Mucor circinelloides. The experiment in a line: Antimicrobial activity against Mucor circinelloides after 24 hrs. Format: functional. The gist of the method:
as §1

In assay [8] the test system is Rhizopus. The experiment in a line: Antimicrobial activity against Rhizopus sp. after 24 hrs. Format: functional. In short, it runs like this:
(§2)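 Broth microdilution of clinical isolates following CLSI M38-A for filamentous fungi. The polyene and echinocandin agents were tested in antibiotic medium 3, and the other agents in RPMI 1640. Plates were incubated 24 h at 35°C and end points read visually. The echinocandin end point was the minimal effective concentration (MEC); the others were MICs.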

The subject of assay [9] is Rhizopus arrhizus. Kind of assay: Antimicrobial activity against Rhizopus arrhizus after 24 hrs. Format: functional. The gist of the method:
as §1

The subject of assay [10] is Cunninghamella. Kind of assay: Antimicrobial activity against Cunninghamella sp. assessed as percent of susceptible isolates after 24 hrs. Format: functional.
Assay [11] has as its system Rhizopus microsporus var. rhizopodiformis. Kind of assay: Antimicrobial activity against Rhizopus microsporus var. rhizopodiformis assessed as percent of susceptible isolates after 24 hrs. Format: functional.
Assay [12] deals with Mucor. Kind of assay: Antimicrobial activity against Mucor sp. after 24 hrs. Format: functional. In short, it runs like this:
as §2

For assay [13], the system named is Lichtheimia corymbifera. Kind of assay: Antimicrobial activity against Absidia corymbifera after 24 hrs. Format: functional. In short, it runs like this: as §1
Assay [14] relates to Rhizopus microsporus var. rhizopodiformis. The experiment in a line: Antimicrobial activity against Rhizopus microsporus var. rhizopodiformis after 24 hrs. Format: functional. The gist of the method:
as §2

The subject of assay [15] is Mucor circinelloides. Kind of assay: Antimicrobial activity against Mucor circinelloides assessed as percent of susceptible isolates after 24 hrs. Format: functional.
Assay [16] deals with Cunninghamella. Kind of assay: Antimicrobial activity against Cunninghamella sp. after 24 hrs. Format: functional. In short, it runs like this:
as §1

The subject of assay [17] is Lichtheimia corymbifera. The experiment in a line: Antimicrobial activity against Absidia corymbifera assessed as percent of susceptible isolates after 24 hrs. Format: functional.
In assay [18] the test system is Apophysomyces elegans. The experiment in a line: Antimicrobial activity against Apophysomyces elegans after 24 hrs. Format: functional. In short, it runs like this:
as §1

The test system of assay [19] is Rhizomucor. The experiment in a line: Antimicrobial activity against Rhizomucor sp. after 24 hrs. Format: functional. The gist of the method: as §1
Assay [20] deals with Mucor. Kind of assay: Antimicrobial activity against Mucor sp. after assessed as percent of susceptible isolates after 24 hrs. Format: functional.
Assay [21] has as its system Rhizopus microsporus var. microsporus. Kind of assay: Antimicrobial activity against Rhizopus microsporus var. microsporus assessed as percent of susceptible isolates after 24 hrs. Format: functional.

In brackets after ≈: the same amount, converted by molar mass. Activity calls are given as the source filed them. No cut-off for these calls is given here.

For orientation: MIC50 means an inhibitory concentration at the 50% level, which refers to growth in some studies and to a panel of isolates in others. As usually defined, the MIC90 is an inhibitory concentration at the 90% level, which refers to growth in some studies and to a panel of isolates in others. `C[C@@H]1[C@H](O)[C@@H](C)/C=C/C=C/C=C/C=C/C=C/C=C/C=C/[C@H](O[C@@H]2O[C@H](C)[C@@H](O)[C@H](N)[C@@H]2O)C[C@@H]2O[C@](O)(C[C@@H](O)C[C@@H](O)[C@H](O)CC[C@@H](O)C[C@@H](O)CC(=O)O[C@H]1C)C[C@H](O)[C@H]2C(=O)O` [AMPHOTERICIN B]: the Activity was found to be 100% with Absidia [1]; 100% in the assay on Rhizopus arrhizus [2]; 100% in the assay with Rhizopus [4]; 100% with Apophysomyces elegans [5]; 100% in the assay with Rhizomucor [6]; 63% in the assay with Cunninghamella [10]. The Activity in assay [11] was found to be 100%; in the assay with Mucor circinelloides [15] it was 100%; in the assay on Lichtheimia corymbifera [17], 100%; in the assay on Mucor [20], 94%; in assay [21] it was 100%. For the same molecule, in the assay on Absidia [3], the result was inactive. Besides, the MIC50 (in the assay with Mucor circinelloides [7]; in the assay on Rhizopus [8]; in the assay on Rhizopus arrhizus [9]; against Mucor [12]; with Lichtheimia corymbifera [13]; in assay [14]) was 0.25 µg/mL (≈ 0.271 µM) throughout. The values for the MIC50 in the assay on Cunninghamella [16], against Apophysomyces elegans [18] and against Rhizomucor [19] were 1 µg/mL (≈ 1.08 µM), 0.125 µg/mL (≈ 0.135 µM) and 0.125 µg/mL (≈ 0.135 µM), respectively. For the same molecule, the MIC90 in the assay on Rhizopus [8] amounted to 0.5 µg/mL (≈ 0.541 µM); in the assay with Rhizopus arrhizus [9] it was 0.25 µg/mL (≈ 0.271 µM); against Mucor [12], 0.5 µg/mL (≈ 0.541 µM); in assay [14], 0.25 µg/mL (≈ 0.271 µM).

With `CC[C@H](C)C[C@H](C)CCCCCCCCC(=O)N[C@H]1C[C@@H](O)[C@@H](NCCN)NC(=O)[C@@H]2[C@@H](O)CCN2C(=O)[C@H]([C@H](O)CCN)NC(=O)[C@H]([C@H](O)[C@@H](O)c2ccc(O)cc2)NC(=O)[C@@H]2C[C@@H](O)CN2C(=O)[C@H]([C@@H](C)O)NC1=O` [CASPOFUNGIN], the Activity with Absidia [1], with Rhizopus arrhizus [2], in the assay on Rhizopus [4], in the assay on Apophysomyces elegans [5], in the assay with Rhizomucor [6] and with Cunninghamella [10] was 0% in each case. For the same molecule, the Activity (in assay [11]; in the assay with Mucor circinelloides [15]; with Lichtheimia corymbifera [17]; with Mucor [20]) was 0% throughout. Further, the outcome with Absidia [3], with Mucor circinelloides [7], in the assay on Lichtheimia corymbifera [13], with Cunninghamella [16], with Apophysomyces elegans [18] and with Rhizomucor [19] was inactive. Moreover, the MIC50 (against Rhizopus [8]; against Rhizopus arrhizus [9]; against Mucor [12]; in assay [14]) was above 16 µg/mL each time. For the same molecule, the MIC90 in the assay with Rhizopus [8] and in the assay on Mucor [12] was above 16 µg/mL each time.

As for `OC(Cn1cncn1)(Cn1cncn1)c1ccc(F)cc1F` [FLUCONAZOLE], the Activity (in the assay on Rhizopus arrhizus [2]; with Rhizopus [4]; in the assay on Apophysomyces elegans [5]; with Rhizomucor [6]; in the assay with Cunninghamella [10]; in assay [11]) was 0% throughout. The Activity in the assay on Mucor circinelloides [15] and in the assay on Mucor [20] was 0% in each case. Besides, the outcome with Absidia [3], in the assay on Mucor circinelloides [7], in the assay on Rhizopus arrhizus [9], in the assay with Lichtheimia corymbifera [13], in the assay on Cunninghamella [16] and in the assay on Apophysomyces elegans [18] was inactive. The outcome in the assay on Rhizomucor [19] was inactive. Moreover, the MIC50 against Rhizopus [8] and against Mucor [12] was above 64 µg/mL each time. This molecule returned an MIC90 against Rhizopus [8] above 64 µg/mL. Moreover, the Antimicrobial activity entry in assay [14] is “inactive”.

For the molecule `Nc1nc(=O)[nH]cc1F` [FLUCYTOSINE], the Activity (in the assay on Rhizopus arrhizus [2]; with Rhizopus [4]; in the assay on Cunninghamella [10]; in [11]; in the assay on Mucor circinelloides [15]; with Mucor [20]) was 0% each time. In addition, the result (in the assay with Mucor circinelloides [7]; in the assay with Rhizopus [8]; in the assay on Rhizopus arrhizus [9]; in assay [14]; with Cunninghamella [16]) was inactive. This molecule also returned an MIC50 in the assay on Mucor [12] above 64 µg/mL.

In the case of `CCC(C)n1ncn(-c2ccc(N3CCN(c4ccc(OC[C@H]5CO[C@](Cn6cncn6)(c6ccc(Cl)cc6Cl)O5)cc4)CC3)cc2)c1=O` (some centres not stated) [ITRACONAZOLE], the Activity is given as 50% in the assay on Absidia [1]; 50% in the assay on Rhizopus arrhizus [2]; 62% in the assay on Rhizopus [4]; 80% in the assay on Apophysomyces elegans [5]; 67% in the assay on Rhizomucor [6]; 29% in the assay on Cunninghamella [10]. Besides, the Activity in assay [11] was 60%; in the assay with Mucor circinelloides [15], 0%; in the assay on Lichtheimia corymbifera [17] it was 100%; in the assay on Mucor [20] it was 57%; in assay [21] it was 0%. Also, the outcome with Absidia [3], in the assay on Mucor circinelloides [7], with Lichtheimia corymbifera [13] and with Rhizomucor [19] was inactive. For the same molecule, the MIC50 in the assay with Rhizopus [8] was 0.5 µg/mL (≈ 0.709 µM); in the assay on Rhizopus arrhizus [9], 0.5 µg/mL (≈ 0.709 µM); with Mucor [12], 0.5 µg/mL (≈ 0.709 µM); in assay [14] it was 0.5 µg/mL (≈ 0.709 µM); against Cunninghamella [16] it was 1 µg/mL (≈ 1.42 µM); in the assay with Apophysomyces elegans [18], 0.125 µg/mL (≈ 0.177 µM). Moreover, the results for the MIC90 against Rhizopus [8] and in the assay with Mucor [12] were 4 µg/mL (≈ 5.67 µM) and above 8 µg/mL, respectively.

In the case of `CC(=O)N1CCN(c2ccc(OCC3COC(Cn4ccnc4)(c4ccc(Cl)cc4Cl)O3)cc2)CC1` (configuration not stated) [KETOCONAZOLE], the Activity is 0% in the assay on Rhizopus arrhizus [2]; 83% in the assay on Rhizopus [4]; 0% in the assay on Cunninghamella [10]; 0% in [11]; 0% in the assay on Mucor circinelloides [15]; 33% in the assay with Mucor [20]. Further, the outcome (with Absidia [3]; in the assay with Mucor circinelloides [7]; in the assay on Rhizopus arrhizus [9]; in the assay on Mucor [12]; in the assay on Lichtheimia corymbifera [13]; in [14]) was inactive. Also, the result in the assay on Cunninghamella [16], with Apophysomyces elegans [18] and in the assay with Rhizomucor [19] was inactive. The molecule further came in with an MIC50 in the assay on Rhizopus [8] of 1 µg/mL (≈ 1.88 µM).

With `CC[C@@H]([C@H](C)O)n1ncn(-c2ccc(N3CCN(c4ccc(OC[C@@H]5CO[C@@](Cn6cncn6)(c6ccc(F)cc6F)C5)cc4)CC3)cc2)c1=O` [POSACONAZOLE], the Activity is on record as 100% in the assay with Absidia [1]; 64% with Rhizopus arrhizus [2]; 80% in the assay on Rhizopus [4]; 83% in the assay with Apophysomyces elegans [5]; 67% in the assay on Rhizomucor [6]; 75% in the assay on Cunninghamella [10]. The Activity in assay [11] is 78%; in the assay on Mucor circinelloides [15], 0%; in the assay on Lichtheimia corymbifera [17] it was 100%; in the assay with Mucor [20] it was 70%. For the same molecule, the outcome in the assay with Absidia [3], in the assay on Mucor circinelloides [7], in the assay on Lichtheimia corymbifera [13] and with Rhizomucor [19] was inactive. In addition, the MIC50 worked out at 0.25 µg/mL (≈ 0.357 µM) against Rhizopus [8]; 0.25 µg/mL (≈ 0.357 µM) in the assay on Rhizopus arrhizus [9]; 0.5 µg/mL (≈ 0.713 µM) in the assay with Mucor [12]; 0.25 µg/mL (≈ 0.357 µM) in [14]; 0.5 µg/mL (≈ 0.713 µM) against Cunninghamella [16]; 0.03 µg/mL (≈ 0.0428 µM) in the assay with Apophysomyces elegans [18]. Also, the values for the MIC90 against Rhizopus [8], with Rhizopus arrhizus [9] and against Mucor [12] were 1 µg/mL (≈ 1.43 µM), 1 µg/mL (≈ 1.43 µM) and 2 µg/mL (≈ 2.85 µM), respectively.

`C[C@@H](c1ncncc1F)[C@](O)(Cn1cncn1)c1ccc(F)cc1F` [VORICONAZOLE]: the Activity is listed as 0% with Absidia [1]; 0% in the assay with Rhizopus arrhizus [2]; 5% in the assay on Rhizopus [4]; 100% in the assay with Apophysomyces elegans [5]; 0% with Rhizomucor [6]; 10% in the assay with Cunninghamella [10]. Also, the Activity (in assay [11]; in the assay on Mucor circinelloides [15]; with Lichtheimia corymbifera [17]; in the assay on Mucor [20]) was 0% in each case. Besides, the result in the assay with Absidia [3], with Mucor circinelloides [7], with Lichtheimia corymbifera [13] and in the assay with Rhizomucor [19] was inactive. The MIC50 was 8 µg/mL (≈ 22.9 µM) in the assay with Rhizopus [8], above 8 µg/mL against Rhizopus arrhizus [9], above 8 µg/mL against Mucor [12] and above 8 µg/mL against Cunninghamella [16]. The MIC90 with Rhizopus [8], in the assay with Mucor [12] and with Cunninghamella [16] was above 8 µg/mL each time. Also, the Antimicrobial activity result in assay [14] is “inactive”.
